Test results published in ChEMBL document CHEMBL4321796, “Proteolysis Targeting Chimeras for the Selective Degradation of Mcl-1/Bcl-2 Derived from Nonselective Target Binding Ligands” (J Med Chem, 2019).
Active and inactive are the calls of the source. The rule behind the calls is not given here.

Tests used:
[1] = molecular target: T1, Protein cereblon/Induced myeloid leukemia cell differentiation protein Mcl-1 (Homo sapiens, UniProt Q07820+Q96SW2); assay: Induction of CRBN-mediated Mcl-1 degradation in human HeLa cells assessed as relative abundance at 10 uM after 12 hrs by Western blot analysis (reference value: 1); type: cell-based
Target sequence in this assay (Q07820 whole entry, looked up): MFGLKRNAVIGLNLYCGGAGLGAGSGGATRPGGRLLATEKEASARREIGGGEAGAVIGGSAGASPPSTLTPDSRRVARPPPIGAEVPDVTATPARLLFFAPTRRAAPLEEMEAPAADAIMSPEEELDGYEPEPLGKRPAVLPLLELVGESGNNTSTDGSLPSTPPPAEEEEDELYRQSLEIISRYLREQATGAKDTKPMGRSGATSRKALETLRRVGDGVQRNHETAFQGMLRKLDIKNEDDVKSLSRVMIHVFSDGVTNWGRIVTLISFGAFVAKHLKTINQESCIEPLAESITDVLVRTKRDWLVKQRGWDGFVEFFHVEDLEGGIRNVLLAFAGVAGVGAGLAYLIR
Target sequence in this assay (Q96SW2 whole entry, looked up): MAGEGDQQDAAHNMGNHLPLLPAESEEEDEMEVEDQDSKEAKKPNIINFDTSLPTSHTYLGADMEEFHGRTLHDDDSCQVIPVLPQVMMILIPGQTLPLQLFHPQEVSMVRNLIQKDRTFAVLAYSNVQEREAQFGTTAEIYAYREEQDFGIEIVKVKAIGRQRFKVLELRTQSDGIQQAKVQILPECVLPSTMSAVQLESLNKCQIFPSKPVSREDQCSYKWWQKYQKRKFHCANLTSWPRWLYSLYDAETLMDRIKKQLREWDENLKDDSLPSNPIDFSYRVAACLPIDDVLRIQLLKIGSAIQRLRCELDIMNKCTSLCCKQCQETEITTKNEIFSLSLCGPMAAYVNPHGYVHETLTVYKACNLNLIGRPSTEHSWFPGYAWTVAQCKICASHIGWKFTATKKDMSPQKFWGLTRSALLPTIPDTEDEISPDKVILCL

[2] = molecular target: T2, Protein cereblon/Apoptosis regulator Bcl-2 (Homo sapiens, UniProt P10415+Q96SW2); assay: Induction of CRBN-mediated Bcl-2 degradation in human HeLa cells assessed as relative abundance at 1 uM after 12 hrs by Western blot analysis (reference value: 1); type: cell-based
T2 sequence (P10415 whole entry, looked up): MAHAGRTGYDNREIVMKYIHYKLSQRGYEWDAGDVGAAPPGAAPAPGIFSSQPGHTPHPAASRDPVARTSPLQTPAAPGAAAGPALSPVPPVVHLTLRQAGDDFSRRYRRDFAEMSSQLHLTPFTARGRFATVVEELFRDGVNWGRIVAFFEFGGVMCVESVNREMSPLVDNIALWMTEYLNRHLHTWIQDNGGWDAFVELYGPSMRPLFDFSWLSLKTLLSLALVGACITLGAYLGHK
T2 sequence (Q96SW2 whole entry, looked up): as the sequence (Q96SW2 whole entry, looked up) above

[3] = molecular target: T1, Protein cereblon/Induced myeloid leukemia cell differentiation protein Mcl-1; assay: Induction of CRBN-mediated Mcl-1 degradation in human HeLa cells assessed as relative abundance at 1 uM after 12 hrs by Western blot analysis (reference value: 1); type: cell-based
Target sequence in this assay (Q07820 whole entry, looked up): as the sequence (Q07820 whole entry, looked up) above
Target sequence in this assay (Q96SW2 whole entry, looked up): as the sequence (Q96SW2 whole entry, looked up) above

[4] = molecular target: T1, Protein cereblon/Induced myeloid leukemia cell differentiation protein Mcl-1; assay: Induction of CRBN-mediated Mcl-1 degradation in human HeLa cells assessed as relative abundance at 10 uM measured at 8 hrs by Western blot analysis (reference value: 1); type: cell-based
Outline: (§1)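 HeLa cells in DMEM with 10% FBS, exposed to 10 µM compound over a 0–24 h time course. Mcl-1 and Bcl-2 detected by immunoblot (NP-40 lysis, BCA-equalized SDS-PAGE, PVDF, ECL) and quantified relative to DMSO control; mean ± s.d., n=3 independent samples.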
Target sequence in this assay (Q07820 whole entry, looked up): as the sequence (Q07820 whole entry, looked up) above
Target sequence in this assay (Q96SW2 whole entry, looked up): as the sequence (Q96SW2 whole entry, looked up) above

[5] = molecular target: T1, Protein cereblon/Induced myeloid leukemia cell differentiation protein Mcl-1; assay: Induction of CRBN-mediated Mcl-1 degradation in human HeLa cells assessed as relative abundance at 0.3 uM after 12 hrs by Western blot analysis (reference value: 1); type: cell-based
Target sequence in this assay (Q07820 whole entry, looked up): as the sequence (Q07820 whole entry, looked up) above
Target sequence in this assay (Q96SW2 whole entry, looked up): as the sequence (Q96SW2 whole entry, looked up) above

[6] = molecular target: T1, Protein cereblon/Induced myeloid leukemia cell differentiation protein Mcl-1; assay: Induction of CRBN-mediated Mcl-1 degradation in human HeLa cells assessed as relative abundance at 10 uM measured at 24 hrs by Western blot analysis (reference value: 1); type: cell-based; outline: as §1
Target sequence in this assay (Q07820 whole entry, looked up): as the sequence (Q07820 whole entry, looked up) above
Target sequence in this assay (Q96SW2 whole entry, looked up): as the sequence (Q96SW2 whole entry, looked up) above

[7] = molecular target: T1, Protein cereblon/Induced myeloid leukemia cell differentiation protein Mcl-1; assay: Induction of CRBN-mediated Mcl-1 degradation in human HeLa cells assessed as relative abundance at 10 uM measured at 2 hrs by Western blot analysis (reference value: 1); type: cell-based; outline: as §1
Target sequence in this assay (Q07820 whole entry, looked up): as the sequence (Q07820 whole entry, looked up) above
Target sequence in this assay (Q96SW2 whole entry, looked up): as the sequence (Q96SW2 whole entry, looked up) above

[8] = molecular target: T1, Protein cereblon/Induced myeloid leukemia cell differentiation protein Mcl-1; assay: Induction of CRBN-mediated Mcl-1 degradation in human HeLa cells assessed as relative abundance at 10 uM measured at 16 hrs by Western blot analysis (reference value: 1); type: cell-based; outline: as §1
[9] = molecular target: T2, Protein cereblon/Apoptosis regulator Bcl-2; assay: Induction of CRBN-mediated Bcl-2 degradation in human HeLa cells assessed as relative abundance at 10 uM after 12 hrs by Western blot analysis (reference value: 1); type: cell-based
[10] = molecular target: T1, Protein cereblon/Induced myeloid leukemia cell differentiation protein Mcl-1; assay: Induction of CRBN-mediated Mcl-1 degradation in human HeLa cells assessed as Mcl-1 removal activity measured at 12 hrs by Western blot analysis; type: cell-based
Target sequence in this assay (Q07820 whole entry): as the sequence (Q07820 whole entry, looked up) above
Target sequence in this assay (Q96SW2 whole entry): as the sequence (Q96SW2 whole entry, looked up) above

[11] = molecular target: T2, Protein cereblon/Apoptosis regulator Bcl-2; assay: Induction of CRBN-mediated Bcl-2 degradation in human HeLa cells assessed as relative abundance at 3 uM after 12 hrs by Western blot analysis (reference value: 1); type: cell-based
[12] = molecular target: T1, Protein cereblon/Induced myeloid leukemia cell differentiation protein Mcl-1; assay: Induction of CRBN-mediated Mcl-1 degradation in human HeLa cells assessed as relative abundance at 10 uM measured at 20 hrs by Western blot analysis (reference value: 1); type: cell-based; outline: as §1
[13] = molecular target: T1, Protein cereblon/Induced myeloid leukemia cell differentiation protein Mcl-1; assay: Induction of CRBN-mediated Mcl-1 degradation in human HeLa cells assessed as relative abundance at 10 uM measured at 4 hrs by Western blot analysis (reference value: 1); type: cell-based; outline: as §1
[14] = molecular target: T1, Protein cereblon/Induced myeloid leukemia cell differentiation protein Mcl-1; assay: Induction of CRBN-mediated Mcl-1 degradation in human HeLa cells at 10 uM measured at 24 hrs by Western blot analysis relative to control; type: cell-based; outline: as §1
[15] = molecular target: T2, Protein cereblon/Apoptosis regulator Bcl-2; assay: Induction of CRBN-mediated Bcl-2 degradation in human HeLa cells assessed as relative abundance at 10 uM measured at 8 hrs by Western blot analysis (reference value: 1); type: cell-based; outline: as §1
[16] = molecular target: T1, Protein cereblon/Induced myeloid leukemia cell differentiation protein Mcl-1; assay: Induction of CRBN-mediated Mcl-1 degradation in human HeLa cells assessed as relative abundance at 3 uM after 12 hrs by Western blot analysis (reference value: 1); type: cell-based
[17] = molecular target: T1, Protein cereblon/Induced myeloid leukemia cell differentiation protein Mcl-1; assay: Induction of CRBN-mediated Mcl-1 degradation in human HeLa cells assessed as relative abundance at 0.1 uM after 12 hrs by Western blot analysis (reference value: 1); type: cell-based
[18] = molecular target: T2, Protein cereblon/Apoptosis regulator Bcl-2; assay: Induction of CRBN-mediated Bcl-2 degradation in human HeLa cells assessed as relative abundance at 0.1 uM after 12 hrs by Western blot analysis (reference value: 1); type: cell-based
[19] = molecular target: T2, Protein cereblon/Apoptosis regulator Bcl-2; assay: Induction of CRBN-mediated Bcl-2 degradation in human HeLa cells assessed as relative abundance at 10 uM measured at 20 hrs by Western blot analysis (reference value: 1); type: cell-based; outline: as §1
[20] = molecular target: T2, Protein cereblon/Apoptosis regulator Bcl-2; assay: Induction of CRBN-mediated Bcl-2 degradation in human HeLa cells assessed as relative abundance at 10 uM measured at 16 hrs by Western blot analysis (reference value: 1); type: cell-based; outline: as §1
[21] = molecular target: T2, Protein cereblon/Apoptosis regulator Bcl-2; assay: Induction of CRBN-mediated Bcl-2 degradation in human HeLa cells assessed as relative abundance at 10 uM measured at 2 hrs by Western blot analysis (reference value: 1); type: cell-based; outline: as §1
[22] = molecular target: T1, Protein cereblon/Induced myeloid leukemia cell differentiation protein Mcl-1; assay: Induction of CRBN-mediated Mcl-1 degradation in human K562 cells incubated for 12 hrs by Western blot analysis; type: cell-based
Outline: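 K562 cells kept in RPMI1640 with 10% FBS at 37 °C, 5% CO2. After compound treatment, cells lysed in NP-40 buffer with protease inhibitors. Equal protein run on SDS-PAGE, then immunoblotted; protein levels quantified from the blots.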

[23] = molecular target: T2, Protein cereblon/Apoptosis regulator Bcl-2; assay: Induction of CRBN-mediated Bcl-2 degradation in human HeLa cells assessed as relative abundance at 0.3 uM after 12 hrs by Western blot analysis (reference value: 1); type: cell-based
[24] = molecular target: T2, Protein cereblon/Apoptosis regulator Bcl-2; assay: Induction of CRBN-mediated Bcl-2 degradation in human HeLa cells assessed as relative abundance at 10 uM measured at 24 hrs by Western blot analysis (reference value: 1); type: cell-based; outline: as §1
[25] = molecular target: T2, Protein cereblon/Apoptosis regulator Bcl-2; assay: Induction of CRBN-mediated Bcl-2 degradation in human HeLa cells assessed as relative abundance at 10 uM measured at 4 hrs by Western blot analysis (reference value: 1); type: cell-based; outline: as §1
[26] = test system: NCI-H23; assay: Cytotoxicity against human H23 cells incubated for 24 hrs by CCK8 assay; type: functional, cell-based
Outline: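 H23 cells seeded at 4 × 10^4 per mL in RPMI with 10% FBS, L-glutamine and pen/strep. Treated 24 h at various concentrations or with DMSO vehicle (0.05%). Viability read by CCK8 and normalized against cell-free background and untreated cultures; mean ± s.e.m., n=3.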

[27] = molecular target: T1, Protein cereblon/Induced myeloid leukemia cell differentiation protein Mcl-1; assay: Induction of CRBN-mediated Mcl-1 degradation in human HeLa cells by Western blot analysis; type: cell-based
Outline: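 HeLa cells (DMEM, 10% FBS, 37 °C, 5% CO2) treated 12 h with compound (10 µM, or 0–10 µM gradient; time course 0–24 h at 10 µM). Lysis in NP-40 buffer with protease inhibitors, equal protein loaded for SDS-PAGE and immunoblotting. Bands quantified relative to DMSO control. n=3 independent samples.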

[28] = molecular target: T2, Protein cereblon/Apoptosis regulator Bcl-2; assay: Induction of CRBN-mediated Bcl-2 degradation in human HeLa cells by Western blot analysis; type: cell-based

N#CC1=C(NCCC(=O)O)c2ccc(Sc3ccc(Br)cc3)c3cccc(c23)C1=O
fold change (FC) [1]: 0.6
fold change (FC) [2]: 1.3
fold change (FC) [3]: 1.1
fold change (FC) [4]: 0.9
fold change (FC) [5]: 1.1
fold change (FC) [6]: 0.2
fold change (FC) [7]: 1
fold change (FC) [8]: 0.5
fold change (FC) [9]: 1.1
DC50 [10]: 3.6 µM
fold change (FC) [11]: 1
fold change (FC) [12]: 0.3
fold change (FC) [13]: 1
Activity [14]: 80%
fold change (FC) [15]: 1.3
fold change (FC) [16]: 0.8
fold change (FC) [17]: 1
fold change (FC) [18]: 1.2
fold change (FC) [19]: 1.1
fold change (FC) [20]: 1
fold change (FC) [21]: 1.1
Activity [22]: Active
fold change (FC) [23]: 1.3
fold change (FC) [24]: 1.1
fold change (FC) [25]: 1.2

CN1C(=O)CCC(N2C(=O)c3cccc(NCCCCCCNC(=O)CCCCC(=O)NCCN4C(=O)c5cccc6c(Sc7ccc(Br)cc7)ccc(c56)C4=O)c3C2=O)C1=O (stereo not drawn)
Activity [26]: Active
Activity [27]: inactive

CN1C(=O)CCC(N2C(=O)c3cccc(NCCOCCOCCNC(=O)CCCCC(=O)NCCN4C(=O)c5cccc6c(Sc7ccc(Br)cc7)ccc(c56)C4=O)c3C2=O)C1=O (stereo not drawn)
Activity [28]: inactive
